Rows were chosen to be rich in hits. Some 2.2% of all compounds tested hit in one or more screens of this group.
IMP-1 inh-1: IMP-1 metallo-beta-lactamase inhibitors, primary screen, biochemical, epi-absorbance readout, Pseudomonas aeruginosa enzyme; purified IMP-1, nitrocefin hydrolysis, epi-absorbance fluorescence; inhibition, % at 5.6 µM; 290,000 tested, 0.45% active;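 active = inhibition above the mean plus 3 SD of all compounds in the same screening run, cut at about 4.5% in these data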
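assay system = purified recombinant IMP-1 metallo-beta-lactamase enzyme | schedule = 15 min preincubation plus 25 min reaction at 25 °C | signal = Epi-absorbance fluorescence, 480 nm excitation, 530 nm emission | read-out basis = percent inhibition from optical density relative to buffer-blank wells | controls = IMP-1 with DMSO as 0%, enzyme-free DMSO as 100%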
CR mimetic SO: reduction of superoxide in aged yeast, primary screen, HTS; S. cerevisiae aged cells, superoxide DHE fluorescence; stronger effect = lower value; superoxide response (% of plate mean), % at 10 µM; 330,000 tested, 0.18% active; AID 2690, 2010;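 active = superoxide response under a set limit, about three screen SD below normal, cut at about 65% in these data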;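 note: yeast aged for seven days with compound at 30 °C before DHE staining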
PvdQ acylase: P. aeruginosa PvdQ acylase inhibitors, primary screen, biochemical, fluorescence, plate reader and imaging, single point. PvdQ acylase [Pseudomonas aeruginosa LESB58]. purified PvdQ acylase. inhibition, % at 10 µM. 340,000 tested, 0.063% active. AID 488965, 2010; in the data active = inhibition above about 30%, passing the limit was not always enough
VIM-2 inhibitor: VIM-2 metallo-beta-lactamase inhibitors, primary screen, biochemical, epi-absorbance readout, Pseudomonas aeruginosa enzyme; AID 1527, 2009; inhibition, % at 5.6 µM; 290,000 tested, 0.89% active; purified VIM-2, nitrocefin hydrolysis, epi-absorbance fluorescence;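 active = inhibition above the mean of all tested compounds plus 3 SD, cutoff set per screening run, cut at about 7.5% in these data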;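 note: red hydrolysis product quenches plate fluorescence so inhibitors raise well fluorescence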
PHOSPHO1 block: PubChem AID 1565. Phosphoethanolamine/phosphocholine phosphatase (Homo sapiens), Q8TCT1. recombinant PHOSPHO1, absorbance phosphatase assay. inhibition, % at 13.3 µM. 290,000 tested, 1.1% active; in the data active = inhibition above about 60%
Target sequence (Q8TCT1 whole entry, looked up): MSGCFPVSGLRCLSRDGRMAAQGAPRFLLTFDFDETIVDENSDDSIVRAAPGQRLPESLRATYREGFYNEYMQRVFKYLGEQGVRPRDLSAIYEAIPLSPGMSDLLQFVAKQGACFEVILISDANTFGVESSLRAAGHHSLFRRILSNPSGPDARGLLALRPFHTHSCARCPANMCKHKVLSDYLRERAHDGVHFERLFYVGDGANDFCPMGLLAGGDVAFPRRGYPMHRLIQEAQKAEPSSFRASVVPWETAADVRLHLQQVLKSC
IMP-1 inh-2: IMP-1 metallo-beta-lactamase inhibitors, confirmation, selectivity assay for selective VIM-2 inhibitor project, biochemical, epi-absorbance readout, triplicate; shares compounds with VIM-2 inhibitor; purified IMP-1, nitrocefin hydrolysis, epi-absorbance fluorescence; inhibition, % at 5.6 µM; 1,300 tested, under 10 active; call rule not given here
VIM-2 FRET ctr: VIM-2 inhibitors in FRET format, confirmation, artefact control for selective VIM-2 inhibitor project, biochemical, epi-absorbance artifact exclusion; 1,300 tested, 23% active; shares compounds with VIM-2 inhibitor; AID 1857, 2009; purified VIM-2, CCF2 FRET substrate hydrolysis; inhibition, % at 5.6 µM;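 active = inhibition above the mean of all tested compounds plus 3 SD, cut at about 19% in these data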
TEM-1 counter: TEM-1 serine beta-lactamase inhibitors, counter-screen for VIM-2 inhibitor project, biochemical, epi-absorbance, HTS | shares compounds with VIM-2 inhibitor | Purified TEM-1, nitrocefin hydrolysis, epi-absorbance fluorescence | AID 1866, 2009 | inhibition, % at 5.6 µM | 1,300 tested, 3% active;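 active = inhibition above that campaign's mean inhibition plus 3 SD, cut at about 0.46% in these data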
Target sequence (P62593 whole entry, looked up): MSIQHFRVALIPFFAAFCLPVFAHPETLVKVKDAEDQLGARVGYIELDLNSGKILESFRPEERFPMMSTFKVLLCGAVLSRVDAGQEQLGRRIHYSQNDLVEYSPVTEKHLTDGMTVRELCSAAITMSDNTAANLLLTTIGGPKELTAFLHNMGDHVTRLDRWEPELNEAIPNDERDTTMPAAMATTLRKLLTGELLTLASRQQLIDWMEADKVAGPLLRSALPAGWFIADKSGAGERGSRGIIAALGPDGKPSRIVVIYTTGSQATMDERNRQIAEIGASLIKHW
VIM-2 inh conf: VIM-2 metallo-beta-lactamase inhibitors, confirmation, biochemical, epi-absorbance, hits shared with IMP-1 screen. purified VIM-2, nitrocefin hydrolysis. 1,300 tested, 96% active. shares compounds with VIM-2 inhibitor. inhibition, % at 5.6 µM. AID 2187, 2009;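 active = inhibition of the VIM-2 beta-lactamase enzyme above about 11% from the earlier first-round screen, limit read from the data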
A number is an active result; . = inactive; / = no result shown.

SMILES	IMP-1 inh-1	CR mimetic SO	PvdQ acylase	VIM-2 inhibitor	PHOSPHO1 block	IMP-1 inh-2	VIM-2 FRET ctr	TEM-1 counter	VIM-2 inh conf
CN1CCN(c2ccc(Nc3ccnc4cc(Cl)ccc34)cc2)CC1	.	.	.	87	/	.	.	.	88
O=C(O)COc1ccccc1/C=N/n1c(C2CCCCC2)n[nH]c1=S	.	.	.	27.5	.	.	53.1	.	39.7
c1ccc(-c2ccc3ccccc3n2)cc1	/	.	.	/	/	/	/	/	/
CCSS(=O)(=O)c1cccc2cccnc12	.	.	.	22.6	.	.	.	.	28.6
COc1cc(/C=C2\SC(=S)N(CCC(=O)N3CCN(C)CC3)C2=O)cc(OC)c1OC	.	.	.	15	.	.	.	.	25
Cc1c(OCC(=O)N2CCC(C(N)=O)CC2)ccc2c3c(c(=O)oc12)CCC3	.	.	.	22.8	.	.	.	.	43.3
N#Cc1c(Oc2ccc3ccccc3c2)sc(C(=O)c2ccccc2)c1N	.	.	.	.	.	/	/	/	/
Fc1ccc(-c2ccc(/C=N\n3cnnc3)o2)cc1Cl	.	.	.	45	.	.	.	.	57
COc1cccc(OC)c1OCCN1CCN(C(c2ccccc2)c2ccccc2)CC1	.	.	.	.	.	/	/	/	/
N#CN1CCC(NS(=O)(=O)c2ccc(C(F)(F)F)cc2)CC1	/	.	.	/	/	/	/	/	/
Cc1cc(Nc2c(C)cccc2C)n2nc(C)nc2n1	.	.	.	.	.	/	/	/	/
CCOC(=O)c1[nH]c(C(=O)O)c(CCC(=O)OC)c1C	.	.	.	21.7	.	.	49.2	.	32.0
CC(C)CN(C(=O)COC(=O)c1ccc2c(c1)OCO2)c1c(N)n(Cc2ccccc2)c(=O)[nH]c1=O	/	.	.	/	/	/	/	/	/
CN(C)S(=O)(=O)c1cccc(NC(=S)N/N=C/C2CC=CCC2)c1 (configuration not stated)	.	.	.	71	.	.	83	.	76
COc1ccc(/C=C2/SC(=S)N(CCCC(=O)N3CCN(C)CC3)C2=O)cc1	.	.	.	17.5	.	.	.	.	31.4
COc1ccc(CCNC(=O)c2cc3c(=O)n4ccccc4nc3n(CC3CCCO3)c2=N)cc1OC (configuration not stated)	.	.	.	.	.	/	/	/	/
Cc1c(-c2nnc(SCC(=O)O)n2-c2ccccc2Br)nnn1-c1ccccc1	.	.	.	.	.	/	/	/	/
CCc1nn(CC(=O)N2CC(C)CC(C)C2)c(=O)c2cccn12 (configuration not stated)	.	.	.	.	.	/	/	/	/
Cc1cc(Nc2ccc(C)c(C)c2)n2nc(C)nc2n1	.	.	.	16.4	.	.	.	.	33.8
O=c1oc2c3c4c(cc2c2c1CCC2)OCCN4CCC3	.	.	.	14	.	.	.	.	37
COCC(=O)Nc1nnc(SCC(=O)NCc2cccs2)s1	.	.	.	22.1	.	.	53.1	.	37.5
CCn1nnc2cc(C(=O)Nc3cc(Cl)ccc3C)ccc21	/	.	.	/	/	/	/	/	/
O=C(c1ccco1)N1N=C(c2ccc(Cl)cc2)CC1c1ccco1 (configuration not stated)	.	.	.	35	.	.	69	.	44
Cc1ccc(/C=N/n2c(-c3ccccc3)n[nH]c2=S)cc1	.	.	.	.	.	/	/	/	/
CCOc1ccc(NC(=O)CN(C)S(=O)(=O)c2ccc3c(c2)CCC(=O)N3)cc1	.	.	.	.	.	/	/	/	/
SMILES	IMP-1 inh-1	CR mimetic SO	PvdQ acylase	VIM-2 inhibitor	PHOSPHO1 block	IMP-1 inh-2	VIM-2 FRET ctr	TEM-1 counter	VIM-2 inh conf
c1cn(-c2ccc(-c3ccnc4ncnn34)cc2)cn1	.	.	.	45.1	.	.	.	.	63.0
COc1ccc(OCc2n[nH]c(=S)n2Cc2ccco2)cc1	.	.	.	.	.	/	/	/	/
CN(Cc1ccccc1)CC(O)COc1ccc(CNCc2nccn2C)cc1 (configuration not stated)	.	.	.	12.5	.	.	.	.	13.6
CCOC(=O)c1ccc2c(c1)n(CC)c(/C=C/N(C)c1ccccc1)[n+]2CC	.	.	.	.	.	/	/	/	/
CCOc1ccc(-c2nnc(-c3ccncc3)o2)cc1	.	.	.	.	.	/	/	/	/
CN1CCN(c2ccc(NC(=O)c3cc4ccccc4o3)cc2)CC1	.	.	.	40.3	.	.	.	.	54.8
C=C(c1cccc2ccccc12)P(=O)(O)O	.	.	.	35	.	.	62	.	44

Bioassay records (PubChem)
